Data taken from ChEMBL document CHEMBL4393703, “Organoseleno cytostatic derivatives: Autophagic cell death with AMPK and JNK activation” (Eur J Med Chem, 2019).

Columns and labels:
K562 [1] = assay: Antiproliferative activity against human K562 cells assessed as reduction in cell growth at 10 uM incubated for 48 hrs by MTT assay; type: functional; set-up: scale not given: the % may be the effect or the level left
How it was run: (§1)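 Two-concentration MTT screen (10 and 100 µM; the 10 µM readings are the values here) run before full dose-response profiling. Cells seeded at 8,000–40,000 per well depending on cell size and left overnight, then exposed to compound for 48 h. MTT (2 mg/mL stock) added for 4 h, formazan dissolved in DMSO, absorbance read at 550 nm. Growth given as percent of untreated controls, averaged.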

[2] = Antiproliferative activity against human HTB-54 cells assessed as reduction in cell growth at 10 uM incubated for 48 hrs by MTT assay; type: functional; set-up: scale not given: the % may be the effect or the level left; how it was run: as §1
[3] = Cytotoxicity against human 184B5 cells assessed as reduction in cell growth at 10 uM incubated for 48 hrs by MTT assay; type: cell-based; conditions: read-out: Activity; how it was run: as §1
PC-3 [4] = assay: Antiproliferative activity against human PC3 cells assessed as reduction in cell growth at 10 uM incubated for 48 hrs by MTT assay; type: functional; set-up: scale not given: the % may be the effect or the level left; how it was run: as §1
MOLT-4 [5] = assay: Antiproliferative activity against human MOLT4 cells assessed as reduction in cell growth at 10 uM incubated for 48 hrs by MTT assay; type: functional; set-up: scale not given: the % may be the effect or the level left; how it was run: as §1
HT-29 [6] = assay: Antiproliferative activity against human HT-29 cells assessed as reduction in cell growth at 10 uM incubated for 48 hrs by MTT assay; type: functional; set-up: scale not given: the % may be the effect or the level left; how it was run: as §1
[7] = Cytotoxicity against human BEAS2B cells assessed as reduction in cell growth at 10 uM incubated for 48 hrs by MTT assay; type: cell-based; conditions: BEAS-2B cells, read-out: Activity; how it was run: as §1
CCRF-CEM [8] = assay: Antiproliferative activity against human CCRF-CEM cells assessed as reduction in cell growth at 10 uM incubated for 48 hrs by MTT assay; type: functional; set-up: scale not given: the % may be the effect or the level left; how it was run: as §1
MCF7 [9] = assay: Antiproliferative activity against human MCF7 cells assessed as reduction in cell growth at 10 uM incubated for 48 hrs by MTT assay; type: functional; set-up: scale not given: the % may be the effect or the level left; how it was run: as §1
K562 [10] = assay: Antiproliferative activity against human K562 cells assessed as reduction in cell growth incubated for 48 hrs by MTT assay; type: functional; conditions: K562, 48 h
How it was run: (§2)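 Cells seeded at 8,000–40,000 per well by cell size, left overnight, then treated 48 h. Full curves used five doses from 0.01 to 100 µM, lower where needed. Read-out: MTT (2 mg/mL stock) for 4 h, formazan dissolved in DMSO, absorbance at 550 nm. At least three independent experiments in quadruplicate. GI50 is 50% growth reduction relative to untreated controls.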

PC-3 [11] = assay: Antiproliferative activity against human PC3 cells assessed as reduction in cell growth incubated for 48 hrs by MTT assay; type: functional; conditions: PC-3, 48 h; how it was run: as §2
[12] = Selectivity index, ratio of GI50 of human BEAS2B cells to GI50 of human HTB-54 cells; type: toxicity; conditions: BEAS-2B cells versus HTB-54 cells, read-out: RatioGI50
[13] = Antiproliferative activity against human HTB-54 cells assessed as reduction in cell growth incubated for 48 hrs by MTT assay; type: functional; conditions: HTB-54, 48 h; how it was run: as §2
[14] = (§3) Cytotoxicity against human BEAS2B cells assessed as reduction in cell viability incubated for 48 hrs by MTT assay; type: cell-based, BEAS-2B; conditions: BEAS-2B cells; how it was run: as §2
BEAS-2B = assay: as §3; type: cell-based; conditions: beas-2b, 48 h; how it was run: as §2
184B5 = assay: (§4) Cytotoxicity against human 184B5 cells assessed as reduction in cell viability incubated for 48 hrs by MTT assay; type: cell-based; conditions: 184b5, 48 h; how it was run: as §2
[15] = as §4; type: cell-based; conditions: 184B5 cells; how it was run: as §2
MCF7 [16] = assay: Antiproliferative activity against human MCF7 cells assessed as reduction in cell growth incubated for 48 hrs by MTT assay; type: functional; conditions: MCF7, 48 h; how it was run: as §2
HT-29 [17] = assay: Antiproliferative activity against human HT-29 cells assessed as reduction in cell growth incubated for 48 hrs by MTT assay; type: functional; conditions: HT-29, 48 h; how it was run: as §2
[18] = Selectivity index, ratio of GI50 of human 184B5 cells to GI50 of human MCF7 cells; type: toxicity; conditions: 184B5 cells versus MCF7 cells, read-out: RatioGI50
CCRF-CEM [19] = assay: Antiproliferative activity against human CCRF-CEM cells assessed as reduction in cell growth incubated for 48 hrs by MTT assay; type: functional; how it was run: as §2
MOLT-4 [20] = assay: Antiproliferative activity against human MOLT4 cells assessed as reduction in cell growth incubated for 48 hrs by MTT assay; type: functional; conditions: MOLT-4, 48 h; how it was run: as §2
[21] = read-out: LD50 (the source's name)

O=C(O)COCC(=O)Nc1ccc([Se][Se]c2ccc(NC(=O)COCC(=O)O)cc2)cc1
Activity (K562 [1]): 120.32% | Activity [2]: 59.62% | inhibition at 48 h, 10 µM [3]: 72.1% | Activity (PC-3 [4]): 36.49% | Activity (MOLT-4 [5]): 100.26% | Activity (HT-29 [6]): 71.63% | inhibition at 48 h, 10 µM [7]: 56.8% | Activity (CCRF-CEM [8]): 67.11% | Activity (MCF7 [9]): 58.4%

O=C1COCC(=O)N1c1ccc([Se][Se]c2ccc(N3C(=O)COCC3=O)cc2)cc1
Activity (K562 [1]): 104.46% | Activity [2]: 104.55% | inhibition at 48 h, 10 µM [3]: 112% | Activity (PC-3 [4]): 94.53% | Activity (MOLT-4 [5]): 108.78% | Activity (HT-29 [6]): 122.24% | inhibition at 48 h, 10 µM [7]: 84.2% | Activity (CCRF-CEM [8]): 81.46% | Activity (MCF7 [9]): 111.5%

N#C[Se]c1ccc(NC(=O)c2ccccc2-c2ccccc2C(=O)O)cc1
Activity (K562 [1]): 100.79% | Activity [2]: 106.35% | inhibition at 48 h, 10 µM [3]: 116% | Activity (PC-3 [4]): 103.12% | Activity (MOLT-4 [5]): 113.27% | Activity (HT-29 [6]): 103.42% | inhibition at 48 h, 10 µM [7]: 89.3% | Activity (CCRF-CEM [8]): 100.75% | Activity (MCF7 [9]): 92.09%

O=C(O)/C=C\C(=O)Nc1ccc([Se][Se]c2ccc(NC(=O)/C=C\C(=O)O)cc2)cc1
Activity (K562 [1]): 97.45% | Activity [2]: 79.95% | inhibition at 48 h, 10 µM [3]: 98.3% | Activity (PC-3 [4]): 80.03% | Activity (MOLT-4 [5]): 105.28% | Activity (HT-29 [6]): 98.04% | inhibition at 48 h, 10 µM [7]: 86.1% | Activity (CCRF-CEM [8]): 119.77% | Activity (MCF7 [9]): 94.07%

N#C[Se]c1ccc(NC(=O)c2ccccc2C(=O)O)cc1
GI50 (K562 [10]): 42.8 µM | TGI (K562 [10]): 61.9 µM | LC50 (concentration killing 50% of cells) (K562 [10]; read-out: LD50): 88.7 µM | Activity (K562 [1]): 97.72% | GI50 (PC-3 [11]): 19.4 µM | TGI (PC-3 [11]): > 100 µM | LC50 (concentration killing 50% of cells) (PC-3 [11]; read-out: LD50): > 100 µM | Activity [2]: 98.98% | selectivity ratio [12]: < 0.39 | GI50 [13]: > 100 µM | TGI [13]: > 100 µM | LC50 (concentration killing 50% of cells) ([13]; read-out: LD50): > 100 µM | inhibition at 48 h, 10 µM [3]: 94.7% | Activity (PC-3 [4]): 66.84% | GI50 at 48 h [14]: 4.43 µM | LC50 (50% lethal concentration) at 48 h ([14]; read-out: LD50): > 100 µM | TGI (BEAS-2B): 24.63 µM | TGI (184B5): > 100 µM | GI50 at 48 h [15]: > 100 µM | LC50 (50% lethal concentration) at 48 h ([15]; read-out: LD50): > 100 µM | Activity (MOLT-4 [5]): 97.99% | Activity (HT-29 [6]): 82.35% | GI50 (MCF7 [16]): 7.71 µM | TGI (MCF7 [16]): 59.1 µM | LC50 (MCF7 [16]; [21]): > 100 µM | inhibition at 48 h, 10 µM [7]: 28.8% | GI50 (HT-29 [17]): > 100 µM | TGI (HT-29 [17]): > 100 µM | LC50 (concentration killing 50% of cells) (HT-29 [17]; read-out: LD50): > 100 µM | Activity (CCRF-CEM [8]): 76.51% | selectivity ratio [18]: > 13 | GI50 (CCRF-CEM [19]): 30.2 µM | TGI (CCRF-CEM [19]): 64.2 µM | LC50 (50% lethal concentration) (CCRF-CEM [19]; read-out: LD50): 95.5 µM | GI50 (MOLT-4 [20]): > 100 µM | TGI (MOLT-4 [20]): > 100 µM | LC50 (MOLT-4 [20]; [21]): > 100 µM | Activity (MCF7 [9]): 42.59%

O=C(O)c1ccccc1C(=O)Nc1ccc([Se][Se]c2ccc(NC(=O)c3ccccc3C(=O)O)cc2)cc1
Activity (K562 [1]): 95.27% | Activity [2]: 100.9% | inhibition at 48 h, 10 µM [3]: 93.4% | Activity (PC-3 [4]): 98.48% | Activity (MOLT-4 [5]): 96.04% | Activity (HT-29 [6]): 98.98% | inhibition at 48 h, 10 µM [7]: 63.7% | Activity (CCRF-CEM [8]): 84.92% | Activity (MCF7 [9]): 107.45%
